Measured values: PMC10349574 (Drug Design, Development and Therapy, 2023)
Entries after “also recorded” stand apart in the source; their conditions may differ.

What was measured:
DU145 cells [1] = test: Apoptosis assay, Annexin V-FITC/Propidium Iodide flow cytometry; type: cell-based; conditions: 24 h
How it was run: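 DU145 cells in six-well plates were treated 24 h at 37 °C with vehicle, test compound (3, 10, 30 μM) or silibinin reference (30 μM). Cells were harvested, washed in ice-cold PBS, stained with an Annexin V-FITC apoptosis kit and analysed by flow cytometry. Data are mean ± SD of three individual experiments.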

DU145 cells [2] = test: Cell cycle assay, propidium iodide flow cytometry; type: cell-based; conditions: DU145, 24 h
How it was run: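 DU145 cells were treated 24 h after plating with increasing test compound concentrations (3, 10, 30 μM) or silibinin (30 μM), and harvested 24 h later. They were PBS-washed, fixed in ice-cold 70% ethanol for ≥24 h, rewashed in room-temperature PBS and stained with propidium iodide plus RNase-A (30 min, 37 °C). Flow cytometry followed. Data are mean ± SD of three experiments.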

[3] = cited from earlier work

SMILES	induction of apoptosis (in words) (DU145 cells [1]; DU145, 3, 10 and 30 μM)	ability to promote DU145 cell apoptosis relative to silibinin (DU145 cells [1]; DU145, same concentration of 30 μM)	effect on cell cycle (in words) (DU145 cells [2])	Solubility in H2O [3]
COc1cc(C2Oc3cc(C4Oc5cc(O)cc(O)c5C(=O)C4OC(=O)CCC(=O)O[C@H]4O[C@@H](CO)C(O)[C@@H](O)[C@@H]4O)ccc3OC2CO)ccc1O (stereo partly drawn) [Compound 15, 5,7-Dihydroxy-2-[3-(4-hydroxy-3-methoxyphenyl)-2-(hydroxymethyl)-2,3-dihydrobenzo[b][1,4]dioxin-6-yl]-4-oxochroman-3-yl [(2R,3S,4R,6S)-3,4,5-trihydroxy-6-(hydroxymethyl)tetrahydro-2H-pyran-2-yl] succinate]	induced apoptosis in DU145 cells; also recorded: markedly induced cell apoptosis in a dose-dependent manner	approximately 2 times	arrested cell cycle at G2/M phase; also recorded: blocked the tumor cells in G2/M -phase progression	
COc1cc(C2Oc3cc([C@H]4Oc5cc(O)cc(O)c5C(=O)[C@@H]4O)ccc3OC2CO)ccc1O (stereo partly shown) [Silibinin]				less than 0.4 mg/L
